Test results reported in ChEMBL document CHEMBL1131065, “1,4- and 2,6-disubstituted amidoanthracene-9,10-dione derivatives as inhibitors of human telomerase” (J Med Chem, 1998).
Calls of active or inactive are those of the source. The rule behind the calls is not given here.

Each molecule was assayed on CH1 (assay: Concentration required to inhibit CH1-cell growth by 50%). Conditions: Homo sapiens.
Assay type: functional, cell-based
Summary of the method: (§1)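 Human ovarian carcinoma cells grown as monolayers in DMEM with 10% FBS, 2 mM glutamine and 0.5 µg/mL hydrocortisone under 6% CO2. 3000–6000 cells per well, attached overnight. Salts dissolved in water, added in quadruplicate at final 0.05, 0.25, 1, 5 and 25 µM for 96 h. Cells fixed with TCA and stained with SRB, absorbance read at 540 nm. IC50 taken from mean absorbance as % of untreated control.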
In the case of `CCC[N+](C)(CCC)CCC(=O)Nc1ccc2c(c1)C(=O)c1ccc(NC(=O)CC[N+](C)(CCC)CCC)cc1C2=O`, the IC50 is reported as 680 nM.
For `C[N+]1(CCC(=O)Nc2ccc3c(c2)C(=O)c2ccc(NC(=O)CC[N+]4(C)CCCCC4CO)cc2C3=O)CCCCC1CO` (configuration not stated), the IC50 was 2300 nM.
`O=C(CCN1CCCCC1CO)Nc1ccc(NC(=O)CCN2CCCCC2CO)c2c1C(=O)c1ccccc1C2=O` (configuration not stated) was tested, and the IC50 was 64 nM.
`C[N+]1(CCC(=O)Nc2ccc3c(c2)C(=O)c2ccc(NC(=O)CC[N+]4(C)CCOCC4)cc2C3=O)CCOCC1` gave an IC50 of 1700 nM.
For `C[N+]1(CC(=O)Nc2ccc3c(c2)C(=O)c2ccc(NC(=O)C[N+]4(C)CCCCC4)cc2C3=O)CCCCC1`, the IC50 was 4300 nM.
`CN(C)CCC(=O)Nc1ccc2c(c1)C(=O)c1ccc(NC(=O)CCN(C)C)cc1C2=O` gave an IC50 of 1800 nM.
`C[N+](C)(C)CCC(=O)Nc1ccc(NC(=O)CC[N+](C)(C)C)c2c1C(=O)c1ccccc1C2=O` showed an IC50 of 2000 nM.
For `COc1cccc2c1C(=O)c1c(O)c3c(c(O)c1C2=O)C[C@@](O)(C(=O)CO)C[C@@H]3O[C@H]1C[C@H](N)[C@H](O)[C@H](C)O1` [DOXORUBICIN], the IC50 was 6.3 nM.
`C[N+]1(CCC(=O)Nc2ccc3c(c2)C(=O)c2ccc(NC(=O)CC[N+]4(C)CCCCC4)cc2C3=O)CCCCC1` was tested, and the IC50 was 1850 nM.
For `O=C(CCN1CCCCC1CO)Nc1ccc2c(c1)C(=O)c1ccc(NC(=O)CCN3CCCCC3CO)cc1C2=O` (configuration not stated), the IC50 was 14500 nM.
In the case of `CCC[N+](C)(CCC)CCC(=O)Nc1ccc(NC(=O)CC[N+](C)(CCC)CCC)c2c1C(=O)c1ccccc1C2=O`, the IC50 is reported as 4450 nM.
With `O=C(CCN1CCCCC1)Nc1ccc(NC(=O)CCN2CCCCC2)c2c1C(=O)c1ccccc1C2=O` the IC50 was 260 nM.
`C[N+]1(CC(=O)Nc2ccc3c(c2)C(=O)c2ccc(NC(=O)C[N+]4(C)CCOCC4)cc2C3=O)CCOCC1` gave an IC50 of 18000 nM.

Each molecule was assayed on SK-OV-3 (assay: Concentration required to inhibit SKOV-3-cell growth by 50%). Conditions: Homo sapiens.
Assay type: functional, cell-based
Summary of the method: as §1
Molecule `CCC[N+](C)(CCC)CCC(=O)Nc1ccc2c(c1)C(=O)c1ccc(NC(=O)CC[N+](C)(CCC)CCC)cc1C2=O` has an IC50 of 2000 nM.
In the case of `C[N+]1(CCC(=O)Nc2ccc3c(c2)C(=O)c2ccc(NC(=O)CC[N+]4(C)CCCCC4CO)cc2C3=O)CCCCC1CO` (configuration not stated), the IC50 is reported as 1800 nM.
`O=C(CCN1CCCCC1CO)Nc1ccc(NC(=O)CCN2CCCCC2CO)c2c1C(=O)c1ccccc1C2=O` (configuration not stated) showed an IC50 of 270 nM.
In the case of `C[N+]1(CCC(=O)Nc2ccc3c(c2)C(=O)c2ccc(NC(=O)CC[N+]4(C)CCOCC4)cc2C3=O)CCOCC1`, the IC50 is reported as 3000 nM.
`C[N+]1(CC(=O)Nc2ccc3c(c2)C(=O)c2ccc(NC(=O)C[N+]4(C)CCCCC4)cc2C3=O)CCCCC1` showed an IC50 of 9000 nM.
With `CN(C)CCC(=O)Nc1ccc2c(c1)C(=O)c1ccc(NC(=O)CCN(C)C)cc1C2=O` the IC50 was 2900 nM.
With `C[N+](C)(C)CCC(=O)Nc1ccc(NC(=O)CC[N+](C)(C)C)c2c1C(=O)c1ccccc1C2=O` the IC50 was 11500 nM.
For `COc1cccc2c1C(=O)c1c(O)c3c(c(O)c1C2=O)C[C@@](O)(C(=O)CO)C[C@@H]3O[C@H]1C[C@H](N)[C@H](O)[C@H](C)O1` [DOXORUBICIN], the IC50 was 78 nM.
`C[N+]1(CCC(=O)Nc2ccc3c(c2)C(=O)c2ccc(NC(=O)CC[N+]4(C)CCCCC4)cc2C3=O)CCCCC1` was tested, and the IC50 was 2200 nM.
Molecule `O=C(CCN1CCCCC1CO)Nc1ccc2c(c1)C(=O)c1ccc(NC(=O)CCN3CCCCC3CO)cc1C2=O` (configuration not stated) has an IC50 of 2400 nM.
`CCC[N+](C)(CCC)CCC(=O)Nc1ccc(NC(=O)CC[N+](C)(CCC)CCC)c2c1C(=O)c1ccccc1C2=O` was tested, and the IC50 was 16000 nM.
Work on `O=C(CCN1CCCCC1)Nc1ccc(NC(=O)CCN2CCCCC2)c2c1C(=O)c1ccccc1C2=O` yielded an IC50 of 2400 nM.
In the case of `C[N+]1(CC(=O)Nc2ccc3c(c2)C(=O)c2ccc(NC(=O)C[N+]4(C)CCOCC4)cc2C3=O)CCOCC1`, the IC50 is reported as 45500 nM.

The molecules below were run against DNA polymerase I, thermostable (Thermus aquaticus) (UniProt P19821) (assay: Inhibition of Taq polymerase at 10 uM (Significant inhibition)). Conditions: not given.
Sequence of DNA polymerase I, thermostable (Thermus aquaticus) (P19821 whole entry): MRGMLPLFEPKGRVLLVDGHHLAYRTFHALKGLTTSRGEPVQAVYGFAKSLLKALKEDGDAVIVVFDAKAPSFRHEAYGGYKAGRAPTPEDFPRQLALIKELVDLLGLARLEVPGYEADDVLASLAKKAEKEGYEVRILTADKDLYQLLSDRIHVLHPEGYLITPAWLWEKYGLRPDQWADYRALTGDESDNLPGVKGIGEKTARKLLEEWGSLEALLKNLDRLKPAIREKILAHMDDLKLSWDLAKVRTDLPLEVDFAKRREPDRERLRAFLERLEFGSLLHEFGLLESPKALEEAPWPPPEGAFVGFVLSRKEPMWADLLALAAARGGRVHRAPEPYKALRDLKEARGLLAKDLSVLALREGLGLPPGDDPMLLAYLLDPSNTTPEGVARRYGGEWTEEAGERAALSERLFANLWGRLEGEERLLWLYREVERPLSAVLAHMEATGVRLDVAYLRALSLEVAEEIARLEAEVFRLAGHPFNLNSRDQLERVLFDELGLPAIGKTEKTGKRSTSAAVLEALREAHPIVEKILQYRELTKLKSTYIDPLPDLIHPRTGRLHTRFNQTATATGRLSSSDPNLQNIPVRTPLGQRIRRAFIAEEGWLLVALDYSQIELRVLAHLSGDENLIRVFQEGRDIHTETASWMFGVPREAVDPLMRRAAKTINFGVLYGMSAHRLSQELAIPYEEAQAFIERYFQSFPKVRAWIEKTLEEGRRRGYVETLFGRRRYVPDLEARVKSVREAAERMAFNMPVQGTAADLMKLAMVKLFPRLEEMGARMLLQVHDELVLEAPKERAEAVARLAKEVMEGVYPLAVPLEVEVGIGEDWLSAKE
Summary of the method: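 Compound at final 10 µM in a PCR mix: pCI-neo vector template, forward/reverse primers, Tris-HCl pH 8.8 buffer, 2.5 mM MgCl2, 200 µM each dNTP, 1.25 U thermostable polymerase. Run 30 cycles (94/55/72 °C). Products separated on 2% agarose with ethidium bromide and compared to a no-drug water control (~1 kb product); inhibition graded semiquantitatively.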
With `COc1cccc2c1C(=O)c1c(O)c3c(c(O)c1C2=O)C[C@@](O)(C(=O)CO)C[C@@H]3O[C@H]1C[C@H](N)[C@H](O)[C@H](C)O1` [DOXORUBICIN] the inhibition was “Weak activity”.

The molecules below were run against DNA polymerase I, thermostable (Thermus aquaticus) (UniProt P19821) (assay: Inhibition of Taq polymerase at 50 uM (Total inhibition)). Conditions: not given.
Summary of the method: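 Compound at final 50 µM in PCR with pCI-neo template and primers, Tris-HCl pH 8.8 buffer, 2.5 mM MgCl2, 200 µM each dNTP, 1.25 U thermostable polymerase. Run 30 cycles of 94 °C 1 min, 55 °C 1 min, 72 °C 2.5 min. Agarose/ethidium bromide read-out against a water no-drug control, scored semiquantitatively.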
`COc1cccc2c1C(=O)c1c(O)c3c(c(O)c1C2=O)C[C@@](O)(C(=O)CO)C[C@@H]3O[C@H]1C[C@H](N)[C@H](O)[C@H](C)O1` [DOXORUBICIN] was tested, and the inhibition was “Active”.

Each molecule was assayed on A2780 (assay: Concentration required to inhibit A2780-cell growth by 50%). Conditions: Homo sapiens.
Assay type: functional, cell-based
Summary of the method: as §1
Work on `CCC[N+](C)(CCC)CCC(=O)Nc1ccc2c(c1)C(=O)c1ccc(NC(=O)CC[N+](C)(CCC)CCC)cc1C2=O` yielded an IC50 of 500 nM.
For `C[N+]1(CCC(=O)Nc2ccc3c(c2)C(=O)c2ccc(NC(=O)CC[N+]4(C)CCCCC4CO)cc2C3=O)CCCCC1CO` (configuration not stated), the IC50 was 1250 nM.
`O=C(CCN1CCCCC1CO)Nc1ccc(NC(=O)CCN2CCCCC2CO)c2c1C(=O)c1ccccc1C2=O` (configuration not stated) gave an IC50 of 20 nM.
`C[N+]1(CCC(=O)Nc2ccc3c(c2)C(=O)c2ccc(NC(=O)CC[N+]4(C)CCOCC4)cc2C3=O)CCOCC1` showed an IC50 of 1900 nM.
`C[N+]1(CC(=O)Nc2ccc3c(c2)C(=O)c2ccc(NC(=O)C[N+]4(C)CCCCC4)cc2C3=O)CCCCC1` showed an IC50 of 6500 nM.
`CN(C)CCC(=O)Nc1ccc2c(c1)C(=O)c1ccc(NC(=O)CCN(C)C)cc1C2=O` gave an IC50 of 2550 nM.
Work on `C[N+](C)(C)CCC(=O)Nc1ccc(NC(=O)CC[N+](C)(C)C)c2c1C(=O)c1ccccc1C2=O` yielded an IC50 of 2150 nM.
`COc1cccc2c1C(=O)c1c(O)c3c(c(O)c1C2=O)C[C@@](O)(C(=O)CO)C[C@@H]3O[C@H]1C[C@H](N)[C@H](O)[C@H](C)O1` [DOXORUBICIN] was tested, and the IC50 was 9.6 nM.
`C[N+]1(CCC(=O)Nc2ccc3c(c2)C(=O)c2ccc(NC(=O)CC[N+]4(C)CCCCC4)cc2C3=O)CCCCC1` gave an IC50 of less than 1000 nM.
`O=C(CCN1CCCCC1CO)Nc1ccc2c(c1)C(=O)c1ccc(NC(=O)CCN3CCCCC3CO)cc1C2=O` (configuration not stated) showed an IC50 of 2450 nM.
With `CCC[N+](C)(CCC)CCC(=O)Nc1ccc(NC(=O)CC[N+](C)(CCC)CCC)c2c1C(=O)c1ccccc1C2=O` the IC50 was 1400 nM.
`O=C(CCN1CCCCC1)Nc1ccc(NC(=O)CCN2CCCCC2)c2c1C(=O)c1ccccc1C2=O` showed an IC50 of 290 nM.
Molecule `C[N+]1(CC(=O)Nc2ccc3c(c2)C(=O)c2ccc(NC(=O)C[N+]4(C)CCOCC4)cc2C3=O)CCOCC1` has an IC50 of 13000 nM.

These molecules were tested against Telomerase reverse transcriptase (Homo sapiens, UniProt O14746) (assay: Concentration required to inhibit telomerase activity). Conditions: not given.
Sequence of Telomerase reverse transcriptase (O14746 whole entry): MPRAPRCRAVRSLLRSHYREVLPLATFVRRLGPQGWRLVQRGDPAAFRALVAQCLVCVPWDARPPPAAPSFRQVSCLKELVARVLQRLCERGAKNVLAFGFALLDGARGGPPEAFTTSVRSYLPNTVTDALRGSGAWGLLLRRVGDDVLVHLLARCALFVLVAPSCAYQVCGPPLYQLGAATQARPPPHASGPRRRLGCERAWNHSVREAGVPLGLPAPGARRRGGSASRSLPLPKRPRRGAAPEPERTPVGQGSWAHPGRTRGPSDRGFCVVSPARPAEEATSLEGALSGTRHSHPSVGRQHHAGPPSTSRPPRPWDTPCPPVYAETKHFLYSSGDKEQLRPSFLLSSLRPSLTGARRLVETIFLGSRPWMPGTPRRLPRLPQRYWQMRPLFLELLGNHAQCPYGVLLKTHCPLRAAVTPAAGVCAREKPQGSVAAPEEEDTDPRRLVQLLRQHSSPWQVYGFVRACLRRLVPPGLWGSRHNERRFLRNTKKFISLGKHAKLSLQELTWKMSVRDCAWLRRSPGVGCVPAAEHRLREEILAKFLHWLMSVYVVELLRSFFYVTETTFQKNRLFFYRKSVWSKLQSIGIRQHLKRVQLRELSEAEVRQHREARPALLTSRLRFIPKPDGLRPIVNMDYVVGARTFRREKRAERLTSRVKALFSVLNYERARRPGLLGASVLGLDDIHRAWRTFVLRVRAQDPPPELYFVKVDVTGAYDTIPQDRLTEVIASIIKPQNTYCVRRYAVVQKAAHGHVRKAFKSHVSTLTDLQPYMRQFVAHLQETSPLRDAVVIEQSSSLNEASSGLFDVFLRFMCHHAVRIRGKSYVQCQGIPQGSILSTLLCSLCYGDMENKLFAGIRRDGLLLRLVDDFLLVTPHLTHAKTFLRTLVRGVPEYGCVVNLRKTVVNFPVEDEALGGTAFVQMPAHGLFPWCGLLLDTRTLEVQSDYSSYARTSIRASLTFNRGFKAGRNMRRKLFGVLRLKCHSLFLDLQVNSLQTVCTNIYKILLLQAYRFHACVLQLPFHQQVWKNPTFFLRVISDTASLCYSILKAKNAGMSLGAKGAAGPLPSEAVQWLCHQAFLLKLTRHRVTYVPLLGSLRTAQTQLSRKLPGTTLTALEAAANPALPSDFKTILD
Summary of the method: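 Cell-free modified TRAP assay. Enzyme source is a CHAPS lysate of exponentially growing A2780 ovarian carcinoma cells, which was clarified and stored at -80 °C. Protein (0.04 μg) was incubated with TS primer, dNTPs and [α-32P]dCTP in TRAP buffer (pH 8.3) ± agent at 1, 5, 10, 20 and 50 μM for 20 min at 25 °C. Telomerase was then heat-inactivated at 80 °C, followed by 31-cycle PCR with CX primer. Products were quantified by gel phosphorimaging or by TCA-precipitated filter scintillation counting. IC50 is relative to controls.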
`Nc1nc2c(ncn2[C@H]2CC[C@@H](COP(=O)(O)OP(=O)(O)OP(=O)(O)O)O2)c(=O)[nH]1` [DIDEOXY GUANOSINE TRIPHOSPHATE] was tested, and the IC50 was 8600 nM.
